Assay outcomes: PubChem, several laboratories
T cruzi repl = inhibitors of intracellular T. cruzi growth, primary screen, luminescence, NIH3T3 host cells | AID 1885, 2009 | T. cruzi beta-gal in NIH3T3, 90 h | inhibition, % (concentration not given with the values) | 300,000 tested, 1.4% active;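 active = mean inhibition across valid replicates above about 55%, limit read from the data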;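 also: signal also drops with host cell toxicity which is not excluded here; higher percent means less beta-gal luminescence so fewer parasites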
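System: Mouse NIH/3T3 fibroblasts infected with β-gal-expressing T. cruzi Tulahuen C4 | Quantity: NIH/3T3 cells, 5,000 per well | Reagent: 5000 reporter trypomastigotes per well | Dosing: Compound pinned at 50 nL/well, DMSO | Schedule: 3 h host attachment, then at least 90 h co-culture | Detection: GalScreen luminescence, 60 min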
Mdm2 MdmX PPI = inhibitors of human Mdm2-MdmX association, primary screen, cell-based, luminescence, split luciferase, SaOS-2, uHTS; Protein Mdm4 (Homo sapiens) + E3 ubiquitin-protein ligase Mdm2 (Homo sapiens), …; SaOS-2 split-luciferase Mdm2/MdmX complementation; inhibition, % at 8 µM; 330,000 tested, 3% active; AID 485346, 2010;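 active = inhibition of at least 50% at 8 µM in the primary screen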
Target sequence (O15151 whole entry, looked up): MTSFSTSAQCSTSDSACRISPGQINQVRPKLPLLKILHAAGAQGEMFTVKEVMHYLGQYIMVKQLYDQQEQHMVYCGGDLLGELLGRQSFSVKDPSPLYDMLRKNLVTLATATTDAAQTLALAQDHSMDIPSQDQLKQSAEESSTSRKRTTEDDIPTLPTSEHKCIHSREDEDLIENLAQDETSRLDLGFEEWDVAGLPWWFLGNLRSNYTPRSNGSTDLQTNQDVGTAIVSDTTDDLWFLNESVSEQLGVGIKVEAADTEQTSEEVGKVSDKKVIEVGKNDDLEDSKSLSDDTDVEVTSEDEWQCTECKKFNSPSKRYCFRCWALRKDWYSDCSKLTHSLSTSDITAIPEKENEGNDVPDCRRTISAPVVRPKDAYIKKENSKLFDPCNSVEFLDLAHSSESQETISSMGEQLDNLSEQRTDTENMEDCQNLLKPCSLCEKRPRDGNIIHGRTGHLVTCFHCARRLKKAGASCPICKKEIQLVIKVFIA
Target sequence (Q00987 whole entry, looked up): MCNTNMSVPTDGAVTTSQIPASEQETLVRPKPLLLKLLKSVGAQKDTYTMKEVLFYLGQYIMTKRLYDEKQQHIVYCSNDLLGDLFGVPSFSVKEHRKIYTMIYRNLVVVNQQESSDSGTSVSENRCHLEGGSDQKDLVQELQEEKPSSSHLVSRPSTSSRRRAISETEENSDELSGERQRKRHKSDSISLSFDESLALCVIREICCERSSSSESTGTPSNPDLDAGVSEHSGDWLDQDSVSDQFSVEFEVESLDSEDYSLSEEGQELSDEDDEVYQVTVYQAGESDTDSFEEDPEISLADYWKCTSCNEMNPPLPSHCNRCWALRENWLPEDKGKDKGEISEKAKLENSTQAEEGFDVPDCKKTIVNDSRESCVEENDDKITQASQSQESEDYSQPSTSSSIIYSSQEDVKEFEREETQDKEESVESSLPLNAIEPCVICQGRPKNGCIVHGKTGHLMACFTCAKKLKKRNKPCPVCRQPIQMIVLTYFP
Beta cell apopt = inhibitors of cytokine-induced beta cell apoptosis, primary screen, luminescence; AID 435005, 2010; protection from apoptosis, % (no concentration beside the values); INS-1E cytokine-induced death, ATP luminescence, 48 h; percent of positive-control rescue, neutral wells zero; 300,000 tested, 0.8% active;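 active = Every replicate reaches about 75%, or at least half do and their mean reaches it too, limit read from the data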;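 also: higher means more ATP so stronger rescue from cytokine killing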
UPR XBP1 act = activators of adaptive XBP1 UPR arm, primary screen, cell-based, CHO-XBP1 luciferase reporter, luminescence, uHTS. IRE1-XBP1 UPR activation; percent of tunicamycin response, DMSO as zero. activation, % at 20 µM. 330,000 tested, 0.33% active. AID 463104, 2010;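 active = versus positive control, 20 µM dose yields 30% or more activation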
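Test system: CHO-XBP1 luciferase reporter cells | Buffer or medium: Serum-containing F12 medium, 10% FBS | Schedule: 6 h compound exposure at 37 °C, 5% CO2 | Detection: Steady-Glo luciferase glow luminescence, 10 min after reagent addition | Read-out basis: Activation, % of tunicamycin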
CHOP UPR activ = activators of apoptotic CHOP UPR arm, primary screen, cell-based, CHO-CHOP luciferase reporter, luminescence, uHTS. 330,000 tested, 0.34% active. AID 449763, 2010. activation, % at 10 µM. UPR activation; percent of tunicamycin response over DMSO baseline;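 active = at 10 µM dose, activation of 40% or more, normalized to positive control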
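System: CHO CHOP reporter cells. Amount: 500 cells per well. Buffer or medium: F12 medium, 10% FBS. Compound dosing: one dose, 10 µM in 0.5% DMSO. Incubation: 6 h compound exposure at 37 °C after overnight seeding. Technique: Steady-Glo luciferase luminescence. Benchmarks: tunicamycin and DMSO controls.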
CSC inhib = cancer stem cell viability inhibitors, primary screen, luminescence; cancer stem cell-like cells viability; inhibition, % at 7.5 µM; 300,000 tested, 1.1% active; in the data active = inhibition above about 75%; tested in HMLE shEcad cells
Mdm2 MdmX conf = Mdm2-MdmX complex disruptors, retested hits, confirmation, luminescence, single concentration; 10,000 tested, 55% active; Mdm2-MdmX binding, luminescent assay; shares compounds with Mdm2 MdmX PPI; inhibition, % at 8 µM; in the data active = inhibition above about 40%
Full FLuc ctr = full-length luciferase signal inhibition, confirmation, counter-screen for Mdm2/MdmX interaction inhibitor project, cell-based, single concentration, SaOS-2; 6,200 tested, 77% active; AID 504607, 2011; shares compounds with Mdm2 MdmX PPI; SaOS-2 full-length luciferase counterscreen, luminescence; inhibition, % at 8 µM;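 active = mean inhibition at 8 µM reaching about 37%, which flags the compound as non-specific, limit read from the data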;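 also: p53-null SaOS-2 cells with luciferase driven by a doxycycline-inducible promoter; compound on cells about two nights before reading with doxycycline added after day one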
Numbers stand for hits. Only some compounds are listed: those with a hit (about 5% of all), similar ones and a draw of the others.

How did COc1ccccc1OCCOCCN1CCCC1 do in these assays?
T cruzi repl: inactive; Mdm2 MdmX PPI: inactive; Beta cell apopt: inactive; UPR XBP1 act: inactive; CHOP UPR activ: inactive; CSC inhib: inactive

What do the screens show for `CN(Cc1ccccc1)C(=O)COC(=O)C1CCN(S(=O)(=O)c2ccc3c(c2)OCCO3)CC1`?
T cruzi repl: inactive; Mdm2 MdmX PPI: inactive; Beta cell apopt: inactive; UPR XBP1 act: inactive; CHOP UPR activ: inactive

How did COc1ccc(C2CC(c3ccccc3)=NN2C(=O)COC(=O)c2ccc(S(C)(=O)=O)cc2)cc1 (stereo not drawn) do in these assays?
T cruzi repl: inactive; Mdm2 MdmX PPI: inactive; Beta cell apopt: inactive; UPR XBP1 act: inactive; CHOP UPR activ: inactive; CSC inhib: inactive

How did O=C(Nc1nnc(CC2=CCCCC2)s1)Nc1ccccc1F do in these assays?
T cruzi repl: inactive; Mdm2 MdmX PPI: inactive; Beta cell apopt: inactive; UPR XBP1 act: inactive; CHOP UPR activ: inactive; CSC inhib: inactive

How did NC(=O)CC(NC(=O)c1ccc(Br)cc1)c1ccc(N2CCN(c3ccccc3)CC2)c([N+](=O)[O-])c1 (stereo not drawn) do in these assays?
T cruzi repl: inactive; Mdm2 MdmX PPI: inactive; UPR XBP1 act: inactive; CHOP UPR activ: inactive; CSC inhib: inactive

What do the screens show for `C=C1CCC[C@]2(C)C[C@H]3OC(=O)C(CN(Cc4ccc(OC)c(OC)c4)CC(C)O)[C@H]3CC12` (stereo partly drawn)?
T cruzi repl: inactive; Mdm2 MdmX PPI: 67.7; Beta cell apopt: inactive; UPR XBP1 act: inactive; CHOP UPR activ: inactive; CSC inhib: inactive; Mdm2 MdmX conf: 48.0; Full FLuc ctr: 39.8

Results for COc1ccc(NC(=O)c2cc(-c3ccncc3)nc3ccc(Br)cc23)cc1OC ?
T cruzi repl: inactive; Mdm2 MdmX PPI: 97; Beta cell apopt: inactive; UPR XBP1 act: inactive; CHOP UPR activ: inactive; CSC inhib: inactive; Mdm2 MdmX conf: inactive

How did Cc1ccc(S(=O)(=O)CCC(=O)Nc2nc(-c3cccnc3)cs2)cc1 do in these assays?
T cruzi repl: inactive; Mdm2 MdmX PPI: 58; Beta cell apopt: inactive; UPR XBP1 act: inactive; CHOP UPR activ: inactive; CSC inhib: inactive; Mdm2 MdmX conf: inactive; Full FLuc ctr: 66

How did CC1CCN(c2ccc(N3C(=O)C4CCCCC4C3=O)cc2[N+](=O)[O-])CC1 (stereo not drawn) do in these assays?
T cruzi repl: inactive; Mdm2 MdmX PPI: inactive; Beta cell apopt: inactive; UPR XBP1 act: inactive; CHOP UPR activ: inactive; CSC inhib: inactive

What do the screens show for `Cc1ccc(NC(=O)Nc2ccccc2)cc1[N+](=O)[O-]`?
T cruzi repl: inactive; Mdm2 MdmX PPI: inactive; Beta cell apopt: inactive; UPR XBP1 act: inactive; CHOP UPR activ: inactive; CSC inhib: inactive

How did Cc1cc(NC(=O)COC(=O)c2oc3c(ccc4ccccc43)c2C)no1 do in these assays?
T cruzi repl: inactive; Mdm2 MdmX PPI: 59; Beta cell apopt: inactive; UPR XBP1 act: inactive; CHOP UPR activ: inactive; CSC inhib: inactive; Mdm2 MdmX conf: inactive; Full FLuc ctr: 59

What do the screens show for `Cc1ccc(S(=O)(=O)NCc2ccc(C(=O)NC3CCC(O)CC3)cc2)cc1C` (stereo not drawn)?
Mdm2 MdmX PPI: inactive; Beta cell apopt: inactive; UPR XBP1 act: inactive; CHOP UPR activ: inactive

How did S=C(NC1CCCCC1)N1CCN(C2CCCCC2)CC1 do in these assays?
T cruzi repl: inactive; Mdm2 MdmX PPI: inactive; Beta cell apopt: inactive; UPR XBP1 act: inactive; CHOP UPR activ: inactive; CSC inhib: inactive

How did c1ccc(CNc2c3ccccc3nc3ccccc23)cc1 do in these assays?
T cruzi repl: 57.0; Mdm2 MdmX PPI: 69.5; Beta cell apopt: 98.3; UPR XBP1 act: inactive; CHOP UPR activ: inactive; CSC inhib: inactive; Mdm2 MdmX conf: inactive; Full FLuc ctr: 60.8

What do the screens show for `CNC(=O)C1CCN(S(=O)(=O)c2c(C)noc2/C=C/c2cccc(OC)c2)CC1`?
T cruzi repl: inactive; Mdm2 MdmX PPI: inactive; Beta cell apopt: inactive; UPR XBP1 act: inactive; CHOP UPR activ: inactive

How did COc1ccc(CCn2c(=N)c(C(=O)NC3CCCC3)cc3c(=O)n4ccccc4nc32)cc1 do in these assays?
T cruzi repl: inactive; Mdm2 MdmX PPI: 51.6; Beta cell apopt: inactive; UPR XBP1 act: inactive; CHOP UPR activ: inactive; CSC inhib: inactive; Mdm2 MdmX conf: inactive

Results for COc1ccc(-c2csc(NC(=O)c3c(OC)cccc3OC)n2)cc1 ?
T cruzi repl: inactive; Mdm2 MdmX PPI: inactive; Beta cell apopt: inactive; UPR XBP1 act: inactive; CHOP UPR activ: inactive; CSC inhib: inactive

Results for COc1cccc(-c2nn(C)c3sc(C(=O)NCc4ccccn4)cc23)c1 ?
T cruzi repl: inactive; Mdm2 MdmX PPI: 55.3; Beta cell apopt: inactive; UPR XBP1 act: inactive; CHOP UPR activ: inactive; CSC inhib: inactive; Mdm2 MdmX conf: 41.2; Full FLuc ctr: 76.8

What do the screens show for `COc1ccc(CC(=O)Nc2cc3oc4ccccc4c3cc2OC)cc1`?
T cruzi repl: inactive; Mdm2 MdmX PPI: inactive; Beta cell apopt: inactive; UPR XBP1 act: inactive; CHOP UPR activ: inactive; CSC inhib: inactive

How did Cc1sc2ncnc(N3CCC(C(=O)Nc4ccc(Br)cc4Br)CC3)c2c1C do in these assays?
T cruzi repl: inactive; Mdm2 MdmX PPI: 57; Beta cell apopt: inactive; UPR XBP1 act: inactive; CHOP UPR activ: inactive; CSC inhib: inactive; Mdm2 MdmX conf: 47; Full FLuc ctr: 87

Results for COc1ccc(C(=O)c2ccc3oc(-c4ccc(OC)cc4)c(-c4ccc(O)cc4)c3c2)cc1 ?
Mdm2 MdmX PPI: 66; Beta cell apopt: inactive; UPR XBP1 act: inactive; CHOP UPR activ: inactive; CSC inhib: 104; Mdm2 MdmX conf: inactive

Results for CC1(C)CC(=O)C(C=Nc2ccc(O)c(N=CC3=C(O)CC(C)(C)CC3=O)c2)=C(O)C1 ?
T cruzi repl: inactive; Mdm2 MdmX PPI: inactive; Beta cell apopt: inactive; UPR XBP1 act: inactive; CHOP UPR activ: inactive; CSC inhib: inactive

How did CC1(C)Cc2c(sc(NC(=O)c3ccc(C(=O)c4ccccc4)cc3)c2C(N)=O)C(C)(C)N1 do in these assays?
T cruzi repl: inactive; Mdm2 MdmX PPI: 73; Beta cell apopt: inactive; UPR XBP1 act: inactive; CHOP UPR activ: inactive; CSC inhib: inactive; Mdm2 MdmX conf: 57; Full FLuc ctr: inactive
